KCNK3 block – human KCNK3 channel inhibition, primary screen; CHO-KCNK3 thallium flux, FluxOR fluorescence; hits give low values; B-score at 10 µM; hit rate 0.84% among 340,000; AID 602410;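 active = B-score under library mean minus 4 SD, starting fluorescence ratio at most library mean plus 5 SD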;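 also: more negative B-score means stronger inhibition of thallium flux through KCNK3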
Target sequence (O14649 whole entry, looked up): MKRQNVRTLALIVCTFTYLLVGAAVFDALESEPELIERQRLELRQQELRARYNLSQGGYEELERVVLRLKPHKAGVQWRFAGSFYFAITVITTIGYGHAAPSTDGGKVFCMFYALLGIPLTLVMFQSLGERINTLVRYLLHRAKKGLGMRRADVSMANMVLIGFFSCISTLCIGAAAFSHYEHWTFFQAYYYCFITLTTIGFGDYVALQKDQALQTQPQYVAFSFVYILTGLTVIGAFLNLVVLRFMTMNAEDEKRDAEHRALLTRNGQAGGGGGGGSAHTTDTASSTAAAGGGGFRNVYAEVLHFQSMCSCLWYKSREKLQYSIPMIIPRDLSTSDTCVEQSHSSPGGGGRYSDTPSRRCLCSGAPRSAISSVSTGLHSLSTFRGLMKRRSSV
KCNK9 inh – blocks the human KCNK9 two-pore domain potassium channel. Q9NPC2. HEK293 KCNK9, FluxOR thallium flux fluorescence; hits give low values. B-score at 10 µM. hit rate 1.2% among 310,000. AID 488922;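 active = ratio B-score over 3 SD below the library mean, with starting fluorescence within 5 SD of its mean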;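 also: negative B-score means less thallium flux so channel inhibition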
Kir21 block – inhibitors of mouse Kir2.1 inward-rectifier potassium channel; P35561; B-score at 10 µM; hit rate 0.85% among 310,000; HEK293-Kir2.1, FluxOR thallium flux fluorescence; hits give low values; AID 1672;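 active = fluorescence ratio B-score at or below minus 3 SD of library scores, with starting-brightness B-score within 2 SD, cut at about -4.2 in these data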;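 also: channel flux triggered by added potassium and thallium sulfate stimulus; B-score of peak minus minimum fluorescence over baseline after thallium stimulus; more negative B-score means stronger Kir2.1 block with less thallium influx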
KCNQ1 pot – potentiators or activators of human KCNQ1 potassium channel; P51787; CHO-K1 KCNQ1, thallium flux FluxOR fluorescence; hits give high values; B-score at 10 µM; hit rate 0.35% among 310,000;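 active = fluorescence ratio B-score, a plate-corrected score, at least three library SD, with initial intensity B-score within 5 SD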
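assay system = KCNQ1-transfected CHO-K1 cells | medium = assay buffer with matched DMSO | probe or stimulus = depolarizing K+/Tl+ stimulus, K2SO4 and Tl2SO4 each 12.5 mM in 5x stock | dosing = single dose | incubation = dye 90 min, compound 20 min, room temperature | detection = kinetic FluxOR fluorescence, 10 s baseline plus 110 s post-stimulus | evaluation = ratio B score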
hERG rescue – compounds protecting human hERG from proarrhythmic drug block; CHO-hERG, FluxOR thallium flux, dofetilide IC70 present; activation (rescue from dofetilide block), less the hit threshold, % at 10 µM; hit rate 0.51% among 310,000;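 active = activation above the mean of controls blocked by dofetilide plus 5 SD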;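 also: thallium influx through hERG after potassium depolarization seen as dye fluorescence rise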
KCNQ1 block – human KCNQ1 channel inhibition. B-score at 10 µM. hit rate 1.3% among 310,000. CHO-K1 KCNQ1, FluxOR thallium flux fluorescence; hits give high values. AID 2642;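 active = compounds whose thallium flux B-score, printed positive for inhibition, exceeds three library SD while starting fluorescence stays within three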;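 also: channel opened by potassium depolarization with thallium stimulus after 20 min compound exposure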
KCNK3 inh conf – confirmation of human KCNK3 two-pore domain potassium channel inhibitors; AID 651638; shares compounds with KCNK3 block; hit rate 99% among 2,400; CHO-KCNK3 thallium flux, FluxOR fluorescence; 0% buffer, 100% carvedilol maximal block; ratio percent of control, % at 10 µM;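 active = ratio percent of control, averaged over triplicates, above buffer control mean plus 5 SD, cut at about 64% in these data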;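 also: ratio is the fluorescence rise from min to max over baseline after thallium stimulus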
KCNK3 noninduced – KCNK3 inhibitor counter-screen hit in non-induced cells | shares compounds with KCNK3 block | non-induced KCNK3 parental cells, FluxOR thallium flux; hits give low values | thallium flux ratio (lower = more inhibition) at 10 µM | hit rate 40% among 2,400;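 active = thallium flux ratio, averaged over three wells, more than 5 SD below the buffer control mean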;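 also: host cells are CHO cells without KCNK3 induction; ratio is peak minus trough fluorescence over baseline then normalized to buffer controls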
* hit, by the source's call; i = inactive; nt = no result shown. In the library only some 3.7% were active in any assay of this set; here they are far more common.

SMILES | KCNK3 block | KCNK9 inh | Kir21 block | KCNQ1 pot | hERG rescue | KCNQ1 block | KCNK3 inh conf | KCNK3 noninduced
Cc1ccc(CN2CCCN(Cc3ccccc3C)S2(=O)=O)cc1 | -10.3* | -6.82* | -1.85 | i | 3.7 | i | 121.3* | i
CCN(CC)S(=O)(=O)c1cccc(N=Nc2c(O)n(CC)c(=S)n(CC)c2=O)c1 | -11.5* | -6.76* | -0.24 | i | -20.4 | i | 117.3* | i
C[C@]12CC[C@H](O)C[C@H]1CC[C@@H]1[C@@H]2C[C@@H](O)[C@]2(C)[C@@H](C3=CC(=O)OC3)CC[C@]12O | i | nt | nt | nt | nt | nt | nt | nt
Clc1ccc(C(Cn2ccnc2)OCc2csc3c(Cl)cccc23)c(Cl)c1 (centres undefined) | -11.6* | nt | nt | nt | nt | nt | 105.3* | 0.156*
CCOC(=O)C1CCN(/C=C2/C(=O)NC(=O)N(c3cccc(C)c3C)C2=O)CC1 | i | i | -0.06 | i | -13.2 | i | nt | nt
CC(C)CCNC(=O)c1cc(C(=O)c2cc(Br)ccc2O)cn(CCC(C)C)c1=O | -11.4* | i | -0.37 | i | -8.5 | i | 102.7* | i
COc1ccc(N=Cc2c(O)n(Cc3ccccc3)c(=S)[nH]c2=O)c(OC)c1 | -8.73* | i | 0.5 | i | -14.8 | 6* | 151.3* | i
Nc1ccc(CCN2CCCC2)cc1 | i | i | 0.76 | i | -2.3 | i | nt | nt
Clc1ccc(CCC(Cn2ccnc2)Sc2c(Cl)cccc2Cl)cc1 (centres undefined) | -14.4* | nt | nt | nt | nt | nt | 119.7* | 0.153*
CCCCn1c(=O)c(C(=O)Nc2ccccn2)c(O)c2ccccc21 | -8.72* | i | 0.54 | i | -4.2 | 7* | 104.0* | 0.142*
CCOP(=O)(/C=C(\Cl)c1ccccc1)C(O)c1ccc(F)cc1 (centres undefined) | i | i | -1.85 | i | -6.8 | i | nt | nt
COC(=O)COc1ccc(/C=C2\C(=O)NC(=S)N(c3ccc(C)cc3)C2=O)cc1OC | i | i | 0.48 | i | -3.3 | i | nt | nt
CCc1ccc(N2C(=O)NC(=O)C(CCc3ccncc3)(CCc3ccncc3)C2=O)cc1 | i | i | -1.35 | i | -1.6 | i | nt | nt
Cc1ccc2c(c1)CC1(CN2C)C(=O)NC(=O)N(CCC2=CCCCC2)C1=O (centres undefined) | i | i | -0.66 | i | -8.3 | i | nt | nt

Screening results: PubChem, Johns Hopkins Ion Channel Center
